The results in this text go back to ChEMBL document CHEMBL1137574, “Synthesis and structure-activity relationship for a novel class of potent and selective carbamate-based inhibitors of hormone selective lipase with acute in vivo antilipolytic effects” (J Med Chem, 2007).

Series [1] in a line: Oral bioavailability in Sprague-Dawley rat at 2.4 mg/kg, po. The format is ADME, organism-based. The following applies: in vivo. The procedure, abridged:
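Male Sprague-Dawley rats, 12 weeks old, dosed by oral gavage and i.v. in 10% hydroxypropyl cyclodextrin in phosphate buffer pH 7.0, with one rat per time point. Plasma was diluted 1:1 in 10% methanol, centrifuged and quantified by turbulent-flow chromatography–tandem MS against plasma calibration curves (10-3000 ng/mL).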

A short description of series [2]: Clearance in Sprague-Dawley rat at 1.2 mg/kg, iv and […] mg/kg, po. The format is ADME, organism-based. The following applies: in vivo.
Series [3] has as its target T1, Hepatic triacylglycerol lipase (Homo sapiens) (UniProt P11150).
T1 sequence (whole entry): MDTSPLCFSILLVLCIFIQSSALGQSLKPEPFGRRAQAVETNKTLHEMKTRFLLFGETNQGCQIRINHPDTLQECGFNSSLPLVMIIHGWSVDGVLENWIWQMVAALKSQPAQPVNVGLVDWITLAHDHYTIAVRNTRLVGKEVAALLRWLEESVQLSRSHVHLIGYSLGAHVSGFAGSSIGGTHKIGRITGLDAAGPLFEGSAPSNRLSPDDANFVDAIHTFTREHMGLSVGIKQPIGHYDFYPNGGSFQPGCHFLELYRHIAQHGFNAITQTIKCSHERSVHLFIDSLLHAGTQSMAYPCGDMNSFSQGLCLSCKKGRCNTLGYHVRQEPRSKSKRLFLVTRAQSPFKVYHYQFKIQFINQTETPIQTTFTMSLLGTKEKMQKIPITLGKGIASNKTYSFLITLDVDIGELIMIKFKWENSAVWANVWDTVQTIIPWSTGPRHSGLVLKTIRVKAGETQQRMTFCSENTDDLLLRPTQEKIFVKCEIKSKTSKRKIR
As to the kind of experiment: Inhibition of hepatic lipase. The procedure, abridged: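 Lipase inhibition (pancreatic, bovine lipoprotein, human hepatic) used a fluorochrome (NBD)-labelled triacylglyceride substrate. Inhibitor at six concentrations, 5-fold dilutions from a maximum of 100 µM, each point the mean of two measurements. IC50 from sigmoidal variable-slope nonlinear regression.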

Series [4] deals with Rattus norvegicus. As to the kind of experiment: Antilipolytic activity in Sprague-Dawley rat at 10 mg/kg, po. It counts as ADME, organism-based. Details: dose 10 mg/kg, route oral. The following applies: in vivo. The procedure, abridged: (§1)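 Male Sprague-Dawley rats, 12 weeks old, fasted overnight; single 10 mg/kg p.o. dose (n = 4 per group; vehicle n = 8). Orbital plexus blood under isoflurane taken at baseline (0.5 h predose) and 1, 3 and 5 h postdose into EDTA tubes with 0.1% NaF. Plasma glycerol measured on an automated analyzer as the antilipolytic endpoint.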

Another series deals with T2, Hormone-sensitive lipase (Homo sapiens, UniProt Q05469).
T2 sequence (Q05469 whole entry): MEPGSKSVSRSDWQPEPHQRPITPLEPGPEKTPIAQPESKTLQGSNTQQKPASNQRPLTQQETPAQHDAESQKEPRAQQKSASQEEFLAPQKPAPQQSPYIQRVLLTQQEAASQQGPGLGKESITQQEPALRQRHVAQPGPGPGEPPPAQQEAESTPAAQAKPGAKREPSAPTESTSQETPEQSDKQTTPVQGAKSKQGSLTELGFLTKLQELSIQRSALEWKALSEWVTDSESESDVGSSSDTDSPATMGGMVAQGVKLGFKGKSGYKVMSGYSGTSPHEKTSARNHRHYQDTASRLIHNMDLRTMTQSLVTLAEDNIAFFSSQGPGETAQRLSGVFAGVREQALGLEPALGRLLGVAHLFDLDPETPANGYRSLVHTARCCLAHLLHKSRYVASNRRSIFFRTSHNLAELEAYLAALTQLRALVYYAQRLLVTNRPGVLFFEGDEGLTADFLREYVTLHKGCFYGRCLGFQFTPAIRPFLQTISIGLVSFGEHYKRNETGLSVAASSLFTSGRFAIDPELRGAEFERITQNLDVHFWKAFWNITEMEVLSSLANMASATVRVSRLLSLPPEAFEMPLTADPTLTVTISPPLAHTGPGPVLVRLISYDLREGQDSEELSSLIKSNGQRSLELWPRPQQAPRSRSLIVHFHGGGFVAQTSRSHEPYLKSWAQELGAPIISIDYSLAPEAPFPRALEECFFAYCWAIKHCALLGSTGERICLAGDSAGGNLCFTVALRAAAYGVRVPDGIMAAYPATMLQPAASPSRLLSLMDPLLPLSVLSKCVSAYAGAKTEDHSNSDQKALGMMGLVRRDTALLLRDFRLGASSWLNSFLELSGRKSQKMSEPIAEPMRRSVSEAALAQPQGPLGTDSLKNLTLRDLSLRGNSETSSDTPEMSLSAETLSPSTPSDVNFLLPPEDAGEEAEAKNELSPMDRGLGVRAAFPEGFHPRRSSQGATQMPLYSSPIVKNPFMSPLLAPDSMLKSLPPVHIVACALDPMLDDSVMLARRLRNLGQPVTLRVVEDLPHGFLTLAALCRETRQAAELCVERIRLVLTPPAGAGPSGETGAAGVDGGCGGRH
Description: Inhibition of recombinant human hormone-sensitive lipase.

The target in a further series is Acetylcholinesterase (Homo sapiens, UniProt P22303). Description: Inhibition of acetylcholine esterase. The procedure, abridged:
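Acetylcholinesterase activity measured with acetylthiocholine substrate. Inhibitor at six concentrations in 5-fold steps from a maximum of 100 µM, duplicate measurements averaged. IC50 from variable-slope sigmoidal dose-response fit.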

Series [5] is described as follows: Cmax in Sprague-Dawley rat at 1.2 mg/kg, iv and […] mg/kg, po. It counts as ADME, organism-based. The following applies: in vivo, 2.4 mg/kg.
Series [6] deals with Rattus norvegicus. As to the kind of experiment: Reduction of glycerol in Sprague-Dawley rat at 10 mg/kg, po. The format is ADME, organism-based. Details: dose 10 mg/kg, route oral; scale not given: the % may be the effect or the level left. The following applies: in vivo. The procedure, abridged: as §1
Series [7] in a line: Cmax in Sprague-Dawley rat at 1.1 mg/kg, iv and 2 mg/kg, po. It counts as ADME, organism-based. The following applies: in vivo. The method in brief:
(§2)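 Rat PK study, one rat per time point. Dosed i.v. and p.o. by gavage in 10% hydroxypropyl cyclodextrin in phosphate buffer pH 7.0; one compound was given in 20% Tween 80 plus 5% glucose in phosphate buffer pH 7.0. Plasma was diluted 1:1 with 10% methanol and centrifuged, then quantified by turbulent-flow chromatography–MS/MS against plasma calibration curves spanning 10-3000 ng/mL.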

A short description of series [8]: Oral bioavailability in Sprague-Dawley rat at 2.2 mg/kg, po. The format is ADME, organism-based. The following applies: in vivo. The procedure, abridged:
as §2

Series [9] in a line: Clearance in Sprague-Dawley rat at 1.1 mg/kg, iv and 2.2 mg/kg, po. The format is ADME, organism-based. The following applies: in vivo. The method in brief:
as §2

Active and inactive are the calls of the source. No cut-off for these calls is given here.

Acetylcholinesterase, sequence (P22303 whole entry): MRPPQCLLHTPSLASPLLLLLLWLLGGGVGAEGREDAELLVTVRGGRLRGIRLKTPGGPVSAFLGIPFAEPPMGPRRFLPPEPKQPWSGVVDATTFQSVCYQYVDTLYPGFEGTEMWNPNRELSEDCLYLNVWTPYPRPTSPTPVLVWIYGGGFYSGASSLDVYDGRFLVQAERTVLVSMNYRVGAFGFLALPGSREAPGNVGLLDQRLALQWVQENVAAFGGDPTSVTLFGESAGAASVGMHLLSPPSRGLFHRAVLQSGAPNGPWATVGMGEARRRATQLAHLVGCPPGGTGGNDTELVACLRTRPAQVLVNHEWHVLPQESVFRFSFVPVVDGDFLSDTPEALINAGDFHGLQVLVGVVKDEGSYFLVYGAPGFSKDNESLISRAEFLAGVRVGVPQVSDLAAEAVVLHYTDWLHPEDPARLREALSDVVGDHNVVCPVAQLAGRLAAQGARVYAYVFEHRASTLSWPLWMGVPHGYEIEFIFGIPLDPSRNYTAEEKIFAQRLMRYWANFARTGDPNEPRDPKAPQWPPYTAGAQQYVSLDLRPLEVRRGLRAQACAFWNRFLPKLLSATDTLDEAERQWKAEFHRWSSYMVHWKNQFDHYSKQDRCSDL

On to `O=C(Oc1ccc(Oc2ccc(C(F)(F)F)cn2)cc1)N1CCC(O)CC1`, for which the bioavailability (usually the share of a dose that reaches the circulation, judged against a reference dose that is usually intravenous) in [1] amounted to 56%. This compound also had a clearance in series [2] of 9 mL/min/kg. Further, in series [3], the result was inactive. Moreover, the Activity entry with Rattus norvegicus [4] is on record as “Active”; in the series on Rattus norvegicus [6] it was 42%. In addition, the IC50 (commonly the concentration that gives 50% inhibition) at Hormone-sensitive lipase was 500 nM; at Acetylcholinesterase, over 50000 nM. The highest level in [5] (Cmax) was 1220 ng/mL.

On to `O=C(Oc1ccc(Oc2ccc(C(F)(F)F)cn2)cc1)N1CCC(CO)CC1`, for which the Cmax – broadly, the maximum level reached in the sampled fluid or tissue – in series [7] came to 60 ng/mL. Besides, the outcome in series [3] was inactive. Besides, the bioavailability in [8] came to 10%. The compound also gave a clearance in series [9] of 46 mL/min/kg. In addition, the values for the Activity result with Rattus norvegicus [4] and in the series with Rattus norvegicus [6] were “Active” and 59%, respectively. The IC50 on Hormone-sensitive lipase is 110 nM.
